# Results published in ChEMBL document CHEMBL3580601, “Discovery of a Potent Parenterally Administered Factor XIa Inhibitor with Hydroxyquinolin-2(1H)-one as the P2' Moiety” (ACS Med Chem Lett, 2015).
# The source made the active and inactive calls. The rule behind the calls is not given here.
# Legend:
# [1] = target: T1, Coagulation factor XI (Homo sapiens, UniProt P03951); experiment: Inhibition of human coagulation factor 11a using p-nitroaniline as substrate assessed as substrate hydrolysis by spectrophotometry
# T1 sequence (P03951 19-387 limits assumed): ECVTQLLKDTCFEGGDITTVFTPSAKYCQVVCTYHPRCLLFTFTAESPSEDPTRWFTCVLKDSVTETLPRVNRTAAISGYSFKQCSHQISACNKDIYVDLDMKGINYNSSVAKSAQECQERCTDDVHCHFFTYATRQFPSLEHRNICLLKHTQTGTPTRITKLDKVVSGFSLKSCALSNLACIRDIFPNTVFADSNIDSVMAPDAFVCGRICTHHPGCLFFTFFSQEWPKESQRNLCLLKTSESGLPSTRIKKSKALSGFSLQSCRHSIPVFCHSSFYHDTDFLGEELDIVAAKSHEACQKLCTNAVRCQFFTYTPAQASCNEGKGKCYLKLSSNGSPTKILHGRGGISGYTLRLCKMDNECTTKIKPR
# T1 sequence (P03951 388-625 limits assumed): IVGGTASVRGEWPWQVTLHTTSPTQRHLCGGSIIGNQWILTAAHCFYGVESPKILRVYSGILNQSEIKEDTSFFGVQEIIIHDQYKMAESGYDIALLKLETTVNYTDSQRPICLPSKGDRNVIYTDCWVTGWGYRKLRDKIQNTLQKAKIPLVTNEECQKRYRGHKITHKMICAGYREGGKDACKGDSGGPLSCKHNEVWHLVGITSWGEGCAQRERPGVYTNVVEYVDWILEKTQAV
# Outline: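 Human enzyme Ki, averaged over multiple determinations (n = 2).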
# [2] = Half life in human liver microsomes; assay type: ADME
# [3] = test system: Plasma; experiment: Anticoagulant activity in healthy human plasma assessed as concentration required to cause two fold prolongation of activated partial thromboplastin time; assay type: functional
# [4] = test system: Oryctolagus cuniculus; experiment: Antithrombotic activity in iv dosed rabbit model of electrically induced carotid arterial thrombosis assessed as reduction in thrombus formation; assay type: functional, organism-based
# [5] = test system: Oryctolagus cuniculus; experiment: Antithrombotic activity in iv dosed rabbit model of electrically induced carotid arterial thrombosis assessed as increase in integrated blood flow of the injured artery; assay type: functional, organism-based
# [6] = test system: Plasma; experiment: Anticoagulant activity in rabbit plasma assessed as prolongation of prothrombin time at 100 uM; assay type: functional, cell-free; conditions: Oryctolagus cuniculus
# [7] = test system: Plasma; experiment: Anticoagulant activity in rabbit plasma assessed as prolongation of thrombin time at 100 uM; assay type: functional, cell-free; conditions: Oryctolagus cuniculus
# [8] = Solubility in 50 mM pH 6.5 phosphate buffer using amorphous form of compound; assay type: physicochemical
# [9] = target: Prothrombin (Homo sapiens, UniProt P00734); experiment: Inhibition of thrombin (unknown origin)
# Outline: (§1)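 Ki against each human enzyme, averaged from duplicate IC50 determinations.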
# [10] = target: T1, Coagulation factor XI; experiment: Inhibition of human coagulation factor 11a using p-nitroaniline as substrate assessed as substrate hydrolysis at 37 degC by spectrophotometry
# [11] = target: Trypsin (Homo sapiens, UniProt P07477+P07478+P35030); experiment: Inhibition of trypsin (unknown origin); assay type: protein assay; outline: as §1
# [12] = target: Vitamin K-dependent protein C (Homo sapiens, UniProt P04070); experiment: Inhibition of APC (unknown origin); outline: as §1
# Vitamin K-dependent protein C, sequence (P04070 43-197 limits assumed): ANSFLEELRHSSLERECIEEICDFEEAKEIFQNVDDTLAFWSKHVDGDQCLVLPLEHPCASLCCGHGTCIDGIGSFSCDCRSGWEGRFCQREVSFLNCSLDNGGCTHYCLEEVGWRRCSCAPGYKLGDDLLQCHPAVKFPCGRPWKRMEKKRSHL
# Vitamin K-dependent protein C, sequence (P04070 212-461 limits assumed): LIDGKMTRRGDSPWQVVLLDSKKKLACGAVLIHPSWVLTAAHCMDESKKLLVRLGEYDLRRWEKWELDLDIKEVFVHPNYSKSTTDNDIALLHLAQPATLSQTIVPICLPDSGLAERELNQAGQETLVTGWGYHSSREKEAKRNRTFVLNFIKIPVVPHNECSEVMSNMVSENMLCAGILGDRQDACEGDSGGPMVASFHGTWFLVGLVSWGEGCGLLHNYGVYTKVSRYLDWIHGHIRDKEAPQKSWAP
# [13] = target: Coagulation factor X (Homo sapiens, UniProt P00742); experiment: Inhibition of coagulation factor 10a (unknown origin); outline: as §1
# Coagulation factor X, sequence (P00742 41-179 limits assumed): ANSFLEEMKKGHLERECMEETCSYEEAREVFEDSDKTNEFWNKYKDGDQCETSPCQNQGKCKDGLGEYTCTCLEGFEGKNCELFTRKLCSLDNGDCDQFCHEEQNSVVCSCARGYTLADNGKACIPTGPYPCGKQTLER
# Coagulation factor X, sequence (P00742 235-488 limits assumed): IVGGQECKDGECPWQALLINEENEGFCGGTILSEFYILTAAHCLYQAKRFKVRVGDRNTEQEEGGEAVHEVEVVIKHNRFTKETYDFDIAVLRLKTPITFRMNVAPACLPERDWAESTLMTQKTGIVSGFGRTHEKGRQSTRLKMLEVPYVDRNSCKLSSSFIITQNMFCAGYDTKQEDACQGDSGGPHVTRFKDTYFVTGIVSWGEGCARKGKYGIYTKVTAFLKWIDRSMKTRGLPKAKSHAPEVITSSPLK
# [14] = test system: Plasma; experiment: Anticoagulant activity in rabbit plasma assessed as prolongation of activated partial thromboplastin time at 100 uM; assay type: functional, Oryctolagus cuniculus
# [15] = test system: Plasma; experiment: Anticoagulant activity in cynomolgus monkey plasma assessed as concentration required to cause 1.5 fold prolongation of activated partial thromboplastin time
# [16] = Unbound fraction in rabbit plasma; assay type: ADME, cell-free, Oryctolagus cuniculus
# [17] = test system: Plasma; experiment: Anticoagulant activity in dog plasma assessed as concentration required to cause 1.5 fold prolongation of activated partial thromboplastin time
# [18] = Unbound fraction in rat plasma; assay type: ADME, cell-free
# [19] = target: Tissue-type plasminogen activator (Homo sapiens, UniProt P00750); experiment: Inhibition of tPA (unknown origin); outline: as §1
# Tissue-type plasminogen activator, sequence (P00750 whole entry): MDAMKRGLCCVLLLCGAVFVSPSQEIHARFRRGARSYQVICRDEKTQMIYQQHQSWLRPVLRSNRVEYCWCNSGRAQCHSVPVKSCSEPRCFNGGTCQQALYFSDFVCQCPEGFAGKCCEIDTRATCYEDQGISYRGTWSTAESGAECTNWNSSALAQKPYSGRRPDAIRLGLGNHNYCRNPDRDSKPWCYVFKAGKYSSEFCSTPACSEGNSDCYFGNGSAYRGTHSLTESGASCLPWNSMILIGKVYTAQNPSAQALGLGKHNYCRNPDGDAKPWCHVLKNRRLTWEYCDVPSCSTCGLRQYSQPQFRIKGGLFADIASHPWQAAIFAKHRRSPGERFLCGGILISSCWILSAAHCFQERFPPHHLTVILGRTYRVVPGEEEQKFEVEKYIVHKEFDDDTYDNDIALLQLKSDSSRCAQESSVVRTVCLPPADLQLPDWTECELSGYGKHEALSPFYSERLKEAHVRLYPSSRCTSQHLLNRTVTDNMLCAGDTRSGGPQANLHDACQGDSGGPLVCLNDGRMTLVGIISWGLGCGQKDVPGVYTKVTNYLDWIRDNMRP
# [20] = Unbound fraction in dog plasma; assay type: ADME, cell-free, Canis lupus familiaris
# [21] = Unbound fraction in human plasma; assay type: ADME, cell-free
# [22] = target: Kallikrein-1 (Homo sapiens, UniProt P06870); experiment: Inhibition of tissue kallikrein (unknown origin); outline: as §1
# Kallikrein-1, sequence (P06870 whole entry): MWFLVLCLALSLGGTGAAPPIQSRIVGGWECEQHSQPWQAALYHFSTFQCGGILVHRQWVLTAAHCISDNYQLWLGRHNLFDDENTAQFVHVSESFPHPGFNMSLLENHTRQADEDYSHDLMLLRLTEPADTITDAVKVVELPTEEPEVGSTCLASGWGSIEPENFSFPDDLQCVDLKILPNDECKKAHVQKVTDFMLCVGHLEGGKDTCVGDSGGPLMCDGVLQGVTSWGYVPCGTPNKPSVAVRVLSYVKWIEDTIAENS
# [23] = Inhibition of rabbit coagulation factor 11a using p-nitroaniline as substrate assessed as substrate hydrolysis at 37 degC by spectrophotometry; design: species or system Oryctolagus cuniculus
# [24] = Unbound fraction in cynomolgus monkey plasma; assay type: ADME, cell-free, Macaca fascicularis
# [25] = test system: Plasma; experiment: Anticoagulant activity in rat plasma assessed as concentration required to cause 1.5 fold prolongation of activated partial thromboplastin time
# [26] = target: Plasma kallikrein (Homo sapiens, UniProt P03952); experiment: Inhibition of plasma kallikrein (unknown origin); outline: as §1
# Plasma kallikrein, sequence (P03952 20-390 limits assumed): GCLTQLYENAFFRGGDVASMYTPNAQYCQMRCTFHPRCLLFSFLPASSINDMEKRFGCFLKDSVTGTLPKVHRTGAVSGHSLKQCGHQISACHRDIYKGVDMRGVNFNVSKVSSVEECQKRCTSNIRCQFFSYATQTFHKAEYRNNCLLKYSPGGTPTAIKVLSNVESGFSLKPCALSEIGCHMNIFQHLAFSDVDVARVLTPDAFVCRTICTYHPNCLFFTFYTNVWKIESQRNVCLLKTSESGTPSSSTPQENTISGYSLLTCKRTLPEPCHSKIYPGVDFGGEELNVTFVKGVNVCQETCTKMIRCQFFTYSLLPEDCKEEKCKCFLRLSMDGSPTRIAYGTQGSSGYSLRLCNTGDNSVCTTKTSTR
# Plasma kallikrein, sequence (P03952 391-638 limits assumed): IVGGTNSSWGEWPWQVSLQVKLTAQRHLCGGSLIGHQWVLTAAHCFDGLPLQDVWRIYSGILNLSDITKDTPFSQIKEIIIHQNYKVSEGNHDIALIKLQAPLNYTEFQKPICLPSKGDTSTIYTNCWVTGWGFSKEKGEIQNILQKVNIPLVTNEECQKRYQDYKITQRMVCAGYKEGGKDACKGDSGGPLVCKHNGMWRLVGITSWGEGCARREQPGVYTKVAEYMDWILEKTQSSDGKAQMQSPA
# [27] = target: T2, Coagulation factor XII (Homo sapiens, UniProt P00748); experiment: Inhibition of coagulation factor 12a (unknown origin); outline: as §1
# T2 sequence (P00748 whole entry): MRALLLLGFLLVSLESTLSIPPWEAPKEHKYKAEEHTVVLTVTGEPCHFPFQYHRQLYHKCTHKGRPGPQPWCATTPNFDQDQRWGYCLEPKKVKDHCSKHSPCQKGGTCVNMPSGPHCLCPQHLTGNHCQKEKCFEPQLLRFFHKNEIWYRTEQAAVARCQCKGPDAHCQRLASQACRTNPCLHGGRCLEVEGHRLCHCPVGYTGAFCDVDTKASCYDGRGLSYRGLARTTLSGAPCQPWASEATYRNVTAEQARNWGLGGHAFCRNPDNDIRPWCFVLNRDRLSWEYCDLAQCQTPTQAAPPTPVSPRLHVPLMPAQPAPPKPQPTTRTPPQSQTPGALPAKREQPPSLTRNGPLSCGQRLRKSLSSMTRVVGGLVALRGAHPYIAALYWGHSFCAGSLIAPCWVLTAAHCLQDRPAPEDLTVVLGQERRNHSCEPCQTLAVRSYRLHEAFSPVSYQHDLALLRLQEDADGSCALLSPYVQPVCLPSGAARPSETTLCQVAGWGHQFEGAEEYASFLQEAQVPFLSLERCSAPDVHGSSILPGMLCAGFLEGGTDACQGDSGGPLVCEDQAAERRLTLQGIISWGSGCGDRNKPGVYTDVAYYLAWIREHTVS
# [28] = target: Urokinase-type plasminogen activator (Homo sapiens, UniProt P00749); experiment: Inhibition of urokinase (unknown origin); outline: as §1
# [29] = target: T3, Coagulation factor VII (Homo sapiens, UniProt P08709); experiment: Inhibition of coagulation factor 7a (unknown origin); outline: as §1
# T3 sequence (P08709 whole entry): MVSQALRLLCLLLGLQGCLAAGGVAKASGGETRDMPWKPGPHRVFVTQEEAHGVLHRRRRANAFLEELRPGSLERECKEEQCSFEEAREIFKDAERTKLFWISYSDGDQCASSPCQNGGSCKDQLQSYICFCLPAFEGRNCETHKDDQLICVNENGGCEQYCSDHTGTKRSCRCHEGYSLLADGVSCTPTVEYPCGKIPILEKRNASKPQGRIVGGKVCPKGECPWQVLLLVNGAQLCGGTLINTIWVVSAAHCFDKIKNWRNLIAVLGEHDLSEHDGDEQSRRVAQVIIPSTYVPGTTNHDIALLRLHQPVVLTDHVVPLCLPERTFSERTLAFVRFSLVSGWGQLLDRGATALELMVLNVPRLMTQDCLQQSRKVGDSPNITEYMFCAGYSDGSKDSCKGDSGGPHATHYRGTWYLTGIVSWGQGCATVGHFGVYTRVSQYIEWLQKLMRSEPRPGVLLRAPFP
# [30] = test system: Plasma; experiment: Anticoagulant activity in rabbit plasma assessed as concentration required to cause 1.5 fold prolongation of activated partial thromboplastin time
# [31] = Inhibition of chymotrypsin (unknown origin); design: species or system Homo sapiens; outline: as §1
# [32] = organism: Oryctolagus cuniculus; experiment: Toxicity in rabbit cuticle bleeding time model assessed as prologation of bleeding time at 100 uM; assay type: organism-based; conditions: in vivo
# [33] = target: Coagulation factor IX (Homo sapiens, UniProt P00740); experiment: Inhibition of coagulation factor 9a (unknown origin); outline: as §1
# Coagulation factor IX, sequence (P00740 47-191 limits assumed): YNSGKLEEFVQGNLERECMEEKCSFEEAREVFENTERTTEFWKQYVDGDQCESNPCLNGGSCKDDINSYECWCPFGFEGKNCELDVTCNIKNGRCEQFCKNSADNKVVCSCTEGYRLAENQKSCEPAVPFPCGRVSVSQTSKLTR
# Coagulation factor IX, sequence (P00740 227-461 limits assumed): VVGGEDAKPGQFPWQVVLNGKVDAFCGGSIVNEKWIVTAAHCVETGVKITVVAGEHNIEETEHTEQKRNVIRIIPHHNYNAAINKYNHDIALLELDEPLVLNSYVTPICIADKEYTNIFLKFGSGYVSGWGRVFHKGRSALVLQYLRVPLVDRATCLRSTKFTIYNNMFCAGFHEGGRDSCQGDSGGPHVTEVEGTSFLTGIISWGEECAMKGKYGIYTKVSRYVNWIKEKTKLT
# [34] = Half life in dog at 1 mg/kg, iv; assay type: ADME, organism-based, Canis lupus familiaris; conditions: in vivo
# Outline: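 Dogs dosed IV at 1 mg/kg with the HCl salt in 10% DMAc/10% ethanol/10% propylene glycol/70% water, with half-life from the pharmacokinetic profile.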
# [35] = Half life in cynomolgus monkey at 1 mg/kg, iv; assay type: ADME, organism-based, Macaca fascicularis; conditions: in vivo
# [36] = Half life in rabbit at 1 mg/kg, iv; assay type: ADME, organism-based, Oryctolagus cuniculus; conditions: in vivo
# Outline: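 Rabbits given a single IV dose of 1 mg/kg of the HCl salt in 10% DMAc/90% D5W (5% dextrose in water), with half-life taken from the plasma PK profile.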
# [37] = Half life in rat at 1 mg/kg, iv; assay type: ADME, organism-based; conditions: in vivo
smiles,measurement,setting,value
O=C(/C=C/c1cc(Cl)ccc1-n1cnnn1)N[C@@H](Cc1ccccc1)c1nc(-c2ccc3c(c2)CCC(=O)N3)c(Cl)[nH]1,Ki,[1],19 nM
same,half-life,[2],48 min
same,2aPTT,[3],60 µM
CN1CCN(C(=O)C[C@H](NC(=O)/C=C/c2cc(Cl)ccc2-n2cnnn2)c2nc(-c3ccc4[nH]c(=O)cc(O)c4c3)c(Cl)[nH]2)CC1 [listing 1 of 2 here],Activity,[4],Dose-dependent effect
same,Activity,[5],Dose-dependent effect
same,Activity,[6],inactive
same,Activity,[7],inactive
COC(=O)Nc1ccc(-c2nc([C@H](CC(=O)N3CCN(C(C)=O)CC3)NC(=O)/C=C/c3cc(Cl)ccc3-n3cnnn3)[nH]c2Cl)cc1,Ki,[1],0.6 nM
same,half-life,[2],45 min
same,2aPTT,[3],4.6 µM
same,solubility,[8],3 µg/mL
Cc1ccc(-n2cnnn2)c(CCC(=O)N[C@@H](Cc2ccccc2)c2nc(-c3ccc4[nH]c(=O)cc(O)c4c3)c(Cl)[nH]2)c1,Ki,[1],0.5 nM
same,half-life,[2],10 min
same,2aPTT,[3],9.1 µM
CN1CCN(C(=O)C[C@H](NC(=O)/C=C/c2cc(Cl)ccc2-n2cnnn2)c2nc(-c3ccc4[nH]c(=O)cc(O)c4c3)c(Cl)[nH]2)CC1 [listing 2 of 2 here],Ki,[9],7400 nM
same,Ki,[1],0.04 nM
same,Ki,[10],0.1 nM
same,Ki,[11],6200 nM
same,Ki,[12],> 54000 nM
same,Ki,[13],> 9000 nM
same,half-life,[2],> 200 min
same,fold change (FC),[14],3.2
same,2aPTT,[3],1 µM
same,EC1.5,[15],0.3 µM
same,fraction unbound,[16],0.07
same,EC1.5,[17],0.3 µM
same,fraction unbound,[18],0.026
same,Ki,[19],29000 nM
same,fraction unbound,[20],0.18
same,fraction unbound,[21],0.08
same,Ki,[22],> 30000 nM
same,Ki,[23],0.58 nM
same,EC50,[4],530 nM
same,fraction unbound,[24],0.08
same,EC1.5,[25],>20 µM
same,solubility,[8],17 µg/mL
same,Ki,[26],7 nM
same,Ki,[27],> 20000 nM
same,Ki,[28],> 1600 nM
same,Ki,[29],> 13300 nM
same,EC1.5,[30],1 µM
same,Ki,[31],400 nM
same,Activity,[32],Non-toxic
same,Ki,[33],> 60000 nM
Cc1ccc(-n2cnnn2)c(CCC(=O)N[C@@H](Cc2ccccc2)c2nc(-c3ccc4[nH]c(=O)ccc4c3)c(Cl)[nH]2)c1,Ki,[1],12 nM
same,half-life,[2],2.2 min
same,2aPTT,[3],69 µM
CN1CCN(C(=O)C[C@H](NC(=O)/C=C/c2cc(Cl)ccc2-n2cnnn2)c2nc(-c3ccc4[nH]c(=O)cc(O)c4c3)c(Cl)[nH]2)CC1.Cl,half-life,[34],66 min
same,half-life,[35],114 min
same,half-life,[36],66 min
COC(=O)Nc1ccc(-c2nc([C@H](CC(=O)N3CCOCC3)NC(=O)/C=C/c3cc(Cl)ccc3-n3cnnn3)[nH]c2Cl)cc1,Ki,[1],0.7 nM
same,half-life,[2],6.2 min
same,2aPTT,[3],7.4 µM
same,solubility,[8],1 µg/mL
O=C(/C=C/c1cc(Cl)ccc1-n1cnnn1)N[C@@H](Cc1ccccc1)c1nc(-c2ccc3[nH]c(=O)cc(O)c3c2)c(Cl)[nH]1,Ki,[1],0.18 nM
same,half-life,[2],56 min
same,2aPTT,[3],11 µM
COC(=O)Nc1ccc(-c2nc([C@H](CC(=O)N3CCS(=O)(=O)CC3)NC(=O)/C=C/c3cc(Cl)ccc3-n3cnnn3)[nH]c2Cl)cc1,Ki,[1],0.3 nM
same,half-life,[2],154 min
same,2aPTT,[3],3.6 µM
same,solubility,[8],1 µg/mL
COC(=O)Nc1ccc(-c2nc([C@H](Cc3ccccc3)NC(=O)/C=C/c3cc(Cl)ccc3-n3cnnn3)[nH]c2Cl)cc1,Ki,[1],3.7 nM
same,half-life,[2],46 min
same,2aPTT,[3],19 µM
same,solubility,[8],< 1 µg/mL
CN1CCN(C(=O)C[C@H](NC(=O)/C=C/c2cc(Cl)ccc2-n2cnnn2)c2nc(-c3ccc4[nH]c(=O)cc(O)c4c3)c(Cl)[nH]2)CC1.O=C(O)C(F)(F)F,half-life,[37],66 min
O=C(CCc1cc(Cl)ccc1-n1cnnn1)N[C@@H](Cc1ccccc1)c1nc(-c2ccc3[nH]c(=O)cc(O)c3c2)c(Cl)[nH]1,Ki,[1],0.32 nM
same,half-life,[2],6.6 min
same,2aPTT,[3],7.2 µM
COC(=O)Nc1ccc(-c2nc([C@H](CC(=O)N3CCN(C)CC3)NC(=O)/C=C/c3cc(Cl)ccc3-n3cnnn3)[nH]c2Cl)cc1,Ki,[1],0.4 nM
same,half-life,[2],25 min
same,2aPTT,[3],3.7 µM
same,solubility,[8],44 µg/mL
